The source of these data is article PMC9237582 (Asian Journal of Pharmaceutical Sciences, 2022).

The subject of data set [1] is bleomycin-induced rat model of IPF. Kind of data set: Preliminary pharmacodynamics in bleomycin-induced rat model of IPF. It is filed as in vivo. Conditions: Day 29, vs bleo group; same dosing. In a few lines: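 Male Sprague–Dawley rats under chloral hydrate anaesthesia received intratracheal bleomycin (5 mg/kg in 0.1 ml saline), then were held upright and rotated 5 min; controls got saline. From day 1, test powder was insufflated at 10 mg/kg as Sal B once daily for 28 d. Comparators: same dose iv, reference drug intragastric 31.5 mg/kg, or air. On day 29, right lung lavaged (3× cold saline); left lung stored −80 °C for Hyp.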

A short description of data set [2]: Preliminary pharmacokinetic study in plasma. It counts as in vivo, rat. The method in brief: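 Male Sprague–Dawley rats (200 ± 20 g, n = 6/group). Dose 10 mg/kg as Sal B, by intratracheal powder insufflation or iv solution. Suborbital blood was taken into heparin at 0.033–12 h, and plasma was spun 10 min at 4 °C. Ascorbic acid, internal standard and HCl were added, then ethyl acetate extraction. Dried extract was reconstituted in methanol-water 80:20 for UPLC-MS/MS; parameters came from concentration-time data.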

Data set [3] is described as follows: Lung tissue distribution study. It counts as in vivo, rat. The method in brief: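 Male Sprague–Dawley rats (200 ± 20 g), fasted 12 h. Dose 10 mg/kg as Sal B, given either as dry powder or as iv solution. Powder was insufflated intratracheally under chloral hydrate anaesthesia (three 1.5 ml air pushes). Lungs were collected at 0.033–12 h (9 time points, n = 3 each) and homogenised 1:5 (g/ml) in iced saline. Homogenates were processed as for plasma and quantified by UPLC-MS/MS.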

The conditions of data set [4]: cited from earlier work.
The subject of a further data set is NIH-3T3 cells. Description: Scratch test, TGF-β1-induced cell migration. It counts as cell-based, mouse. Conditions: TGF-β1 5 ng/ml, 48 h; vs TGF-β1 group. The method in brief: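 NIH-3T3 fibroblasts were seeded in 12-well format, cultured 24 h, then scratched. After 24 h synchronisation, TGF-β1 (5 ng/ml) was added with test compound, SB431542 or a reference drug, and incubated 48 h. Wounds were photographed under an inverted microscope at 0, 24 and 48 h after drug addition.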

The subject of data set [5] is NIH-3T3 mouse embryonic fibroblasts. Description: MTT assay. It counts as cell-based. Conditions: NIH3T3, 48 h. In a few lines: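 NIH-3T3 cells were grown in high-glucose DMEM with 10% FBS and penicillin/streptomycin at 37 °C, 5% CO2, in 96-well format. Test compound was given at 25–200 µg/ml and a reference drug at 0.25–10 µM, for 48 h. MTT (5 mg/ml) was added for 4 h, dissolved in DMSO, and absorbance read at 490 nm.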

The mark [6] stands for this setting: Sal B in rat plasma, 10 mg/kg as Sal B, iv solution or pulmonary DPI, n = 6.
Where [7] appears, read: male, Sprague-Dawley, rat, plasma, iv, 10 mg/kg.
The mark [8] stands for this setting: Sal B in rat lung tissue, 10 mg/kg as Sal B, iv solution or pulmonary DPI, n = 3.
The mark [9] stands for this setting: male, Sprague-Dawley, rat, lung tissue, iv, 10 mg/kg.

Turning to `O=C(/C=C/c1ccc(O)c2c1[C@H](C(=O)O[C@H](Cc1ccc(O)c(O)c1)C(=O)O)[C@@H](c1ccc(O)c(O)c1)O2)O[C@H](Cc1ccc(O)c(O)c1)C(=O)O` [Sal B, Salvianolic acid B], in data set [1], the “Hyp content in lung tissue homogenate” value is “significantly lower”, the “IFN-γ content in BALF” value is “not significantly different”, the “IL-1β content in BALF” value is “significantly decreased” and the “IL-4 content in BALF” value was “not significantly different”. Moreover, in data set [1], the “IL-6 content in BALF” value was “significantly decreased”, the “IL-18 content in BALF” value is given as “significantly decreased”, the “MDA content in lung tissue homogenate” value was “significantly reduced” and the “SOD activity in lung tissue homogenate” value is “increased significantly”. Besides, in data set [1], the “TGF-β1 protein content in BALF” value was “significantly decreased” and the “serum MPO content” value is “significantly reduced”. In data set [2] (setting [6]), the Cl/F came out at 41.5 ± 7.83 mL/min/kg, the “Lz (elimination of phase slope)” value amounted to 0.45 ± 0.07 h⁻¹ and the Vz/F came to 5.62 ± 1.47 L/kg. In addition, in data set [2] (setting [7]), the AUC(0-inf) came to 6550 ± 1490 ng·h/mL, the concentration peaked (Cmax) at 16400 ng/mL, the MRT turned out to be 49.8 ± 6 min and the Tmax turned out to be 1.98 min. In data set [2] (setting [7]), this molecule showed a half-life of 93.6 ± 16.8 min. Besides, in data set [3] (setting [8]), the “AUC0-∞” value was 1898.5 ± 134.03 ng·h/g, the peak concentration (Cmax) is on record as 13,150.38±619.02 ng/g and the Lz worked out at 0.77 ± 0.04 h⁻¹. For the same molecule, in data set [3] (setting [9]), the Cmax stood at 13200 ng/g, the MRT worked out at 11.4 min, the Tmax amounted to 1.98 min and the half-life is 54 ± 3 min. In addition, the “absolute bioavailability of Sal B in previous studies” value in data set [4] is given as 19.15%±7.44%.
In the case of `NC(=O)c1ccc(-c2nc(-c3ccc4c(c3)OCO4)c(-c3ccccn3)[nH]2)cc1` [SB431542], in the data set on NIH-3T3 cells, the “effect on TGF-β1-induced cell migration” value is given as “significantly inhibited”.
Regarding `COC(=O)c1ccc2c(c1)NC(=O)/C2=C(\Nc1ccc(N(C)C(=O)CN2CCN(C)CC2)cc1)c1ccccc1` [nidanib, nintedanib, reference compound], the “concentration with no significant effect on cell viability” value in data set [5] was < 1000 nM. Also, the “effect on TGF-β1-induced cell migration” value with NIH-3T3 cells is “significantly inhibited the migration of NIH-3T3 cells in a concentration dependent manner”. In data set [1], the “Hyp content in lung tissue homogenate” value is listed as “significantly lower”, the “IFN-γ content in BALF” value is “significantly increased(P < 0.01)”, the “IL-1β content in BALF” value is listed as “significantly decreased” and the “IL-4 content in BALF” value is listed as “significantly decreased”. In data set [1], the “IL-6 content in BALF” value was “significantly decreased”, the “IL-18 content in BALF” value is “significantly decreased”, the “MDA content in lung tissue homogenate” value is listed as “significantly reduced” and the “SOD activity in lung tissue homogenate” value is given as “increased significantly”. Also, in data set [1], the “TGF-β1 protein content in BALF” value is “significantly decreased” and the “serum MPO content” value was “significantly reduced”.

As a reminder, the AUC(0-inf) is total exposure, with the tail of the curve extrapolated. The low end stands for low exposure, the high end for high exposure. What is called Cmax is the maximum level reached in the sampled fluid or tissue. For orientation: MRT means the average time that molecules of a dose stay in the body. Usually Tmax stands for the time from dosing to the highest level. In general, half-life refers to the time needed for the level to fall by half in the phase considered.
